Measurements reported in publication PMC6447450 (Structure (London, England : 1993), 2019).
Entries after “also recorded” stand apart in the source; their conditions may differ.

Experiments:
[1] = test system: Bfl-1, Mcl-1, Bcl-xL, Bcl-w, and Bcl-2; assay: Yeast-surface display FACS binding to five Bcl-2 family paralogs; set-up: species or system human; settings: for selectivity of Mcl-1 binders among Bcl-2 family paralogs (in words): Mcl-1 versus Bfl-1, Bcl-xL
Summary of the method: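 Myc-tagged human Mcl-1 (172-327), Bfl-1 (1-151), Bcl-2 (1-217), Bcl-w (1-164) and Bcl-xL (1-209) tested at 1000, 100, 10 and 1 nM on peptide-displaying yeast induced in galactose medium for 20-24 hr at 30 °C. Display detected with anti-HA and bound target with anti-c-myc (15 min, 4 °C), then APC anti-mouse and PE anti-rabbit (15 min, 4 °C, dark). Read-out: FACS median binding signal of expression-positive cells.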

Bfl-1 = target: T1, Bfl-1 (Homo sapiens, UniProt Q16548); assay: Yeast-surface display FACS binding to Bfl-1
T1 sequence (Q16548 1-151): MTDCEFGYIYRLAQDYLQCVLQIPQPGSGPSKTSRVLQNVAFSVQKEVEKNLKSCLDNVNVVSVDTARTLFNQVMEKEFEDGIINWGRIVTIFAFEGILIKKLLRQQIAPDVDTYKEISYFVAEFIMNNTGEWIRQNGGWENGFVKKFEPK

Mcl-1 = Mcl-1 (Homo sapiens, UniProt Q07820); assay: Yeast-surface display FACS binding to Mcl-1
Mcl-1, sequence (Q07820 172-327): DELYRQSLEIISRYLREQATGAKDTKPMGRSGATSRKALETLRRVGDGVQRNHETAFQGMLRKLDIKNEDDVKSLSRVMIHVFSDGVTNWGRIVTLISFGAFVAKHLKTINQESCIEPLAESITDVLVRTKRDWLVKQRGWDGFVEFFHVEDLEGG

With APKEKEVARTLIKIGEEINEALK- [dM5] the “selectivity of Mcl-1 binders among Bcl-2 family paralogs (in words)” value ([1]; yeast-surface display) was “selective”.
-SYIDKIADLIDKVVEEINSKLE- [dF6] was tested, and the “binding to target Bfl-1 (in words)” value (Bfl-1) was “did not bind to their targets with high affinity; also recorded: did not bind tightly to Bfl-1”.
With APYLEQVARTLLHIGMEINEALR- [dM6] the “binding to target Mcl-1 (in words)” value (Mcl-1) was “did not bind to their targets with high affinity” and the “binding to Bcl-2 family members (in words)” value ([1]; yeast-surface display FACS, Bfl-1, Mcl-1, Bcl-xL) was “not binding to any of the Bcl-2 family members we tested”.
In the case of APKEKEVAETLRKIGEEINEALK- [dM1], the “selectivity of Mcl-1 binders among Bcl-2 family paralogs (in words)” value ([1]; yeast-surface display) is reported as “selective”.
With “-QWVREIAAGLRRAADDVNAQVER [FS2, reference compound]” the “selectivity for Bfl-1” value ([1]; Bfl-1 versus Mcl-1, Bcl-xL, yeast-surface display) was over 100 fold.
